Experimental data published in ChEMBL document CHEMBL1141780, “Diterpenoid, steroid, and triterpenoid agonists of liver X receptors from diversified terrestrial plants and marine sources” (J Nat Prod, 2005).

The compounds below were run against T1, Oxysterols receptor LXR-alpha (Homo sapiens, UniProt Q13133) (assay: Agonist activity at human recombinant LXRalpha expressed in Escherichia coli BL21 cells assessed as association of recombinant SRC1 to LXRalpha ligand binding domain by HTRF assay). Settings: not given.
T1 sequence (Q13133 whole entry): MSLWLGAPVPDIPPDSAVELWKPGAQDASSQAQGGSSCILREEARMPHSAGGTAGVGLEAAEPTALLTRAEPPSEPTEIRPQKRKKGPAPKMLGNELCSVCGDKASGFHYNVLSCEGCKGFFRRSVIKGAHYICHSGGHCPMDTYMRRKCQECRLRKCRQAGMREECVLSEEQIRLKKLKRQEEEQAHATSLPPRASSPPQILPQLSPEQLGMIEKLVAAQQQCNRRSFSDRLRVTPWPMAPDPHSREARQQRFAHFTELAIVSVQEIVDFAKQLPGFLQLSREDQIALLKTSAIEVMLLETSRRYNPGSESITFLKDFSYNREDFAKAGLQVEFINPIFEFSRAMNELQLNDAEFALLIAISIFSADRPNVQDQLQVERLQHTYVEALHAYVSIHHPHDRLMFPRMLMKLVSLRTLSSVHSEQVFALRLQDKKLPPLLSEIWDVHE
For `C[C@]1(C(=O)O)CCC[C@]2(C)c3cc(O)ccc3CC[C@@H]12` [PODOCARIC ACID], the EC50 was greater than 50 µM. `CC(C)=CCC[C@@H](C)[C@H]1C[C@H](O)[C@@]2(C)C3=CC[C@H]4C(C)(C)[C@@H](O)CC[C@]4(C)C3=CC[C@]12C` showed an EC50 of 0.03 µM. In the case of `C=C[C@@]1(C)CC=C2[C@@H](CC[C@@H]3[C@](C)(C(=O)NCC45CC6CC(CC(C6)C4)C5)CCC[C@@]23C)C1`, the EC50 is reported as greater than 50 µM. `C=C[C@@]1(C)CC=C2[C@@H](CC[C@@H]3[C@](C)(CO)CCC[C@@]23C)C1` showed an EC50 of 0.39 µM. In the case of `CC(C)CC[C@@H](O)[C@@H](C)[C@H]1CC[C@H]2[C@@H]3CC=C4C[C@@H](O)CC[C@]4(C)[C@H]3CC[C@]12C` [22(R)-HYDROXYCHOLESTEROL], the EC50 is reported as greater than 15 µM. Compound `C/C(=C\CC[C@@H](C)[C@H]1CC[C@@]2(C)[C@@H]3CC=C4[C@@H](CC[C@@H](O)C4(C)C)[C@]3(C)CC[C@]12C)C(=O)O` [ROSACEA ACID B] has an EC50 greater than 50 µM.

Each compound was assayed against T2, Oxysterols receptor LXR-beta (Homo sapiens) (UniProt P55055) (assay: Activity of human recombinant LXRbeta ligand binding domain-mediated transcriptional activity in human HEK293 cells with Gal4 reporter plasmid by luciferase reporter assay). Settings: not given.
T2 sequence (whole entry): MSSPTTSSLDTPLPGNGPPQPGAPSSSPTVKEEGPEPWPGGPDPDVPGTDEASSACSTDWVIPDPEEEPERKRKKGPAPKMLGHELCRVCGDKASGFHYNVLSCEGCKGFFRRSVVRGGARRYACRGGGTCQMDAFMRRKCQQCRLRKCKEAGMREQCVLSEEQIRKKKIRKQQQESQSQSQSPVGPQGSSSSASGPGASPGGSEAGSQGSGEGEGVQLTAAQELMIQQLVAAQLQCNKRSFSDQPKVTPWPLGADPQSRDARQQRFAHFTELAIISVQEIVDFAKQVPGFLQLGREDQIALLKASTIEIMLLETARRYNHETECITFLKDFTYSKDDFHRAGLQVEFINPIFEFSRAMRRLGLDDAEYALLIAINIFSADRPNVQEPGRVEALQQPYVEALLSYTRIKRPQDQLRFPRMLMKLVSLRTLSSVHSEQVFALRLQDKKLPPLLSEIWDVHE
Type: cell-based
How it was run: (§1)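 Cell-based transactivation in HEK-293 cells with chimeric constructs: yeast Gal4 DNA-binding domain fused to the hinge region and LBD of LXRα or LXRβ. Agonist activity is read as fold induction over DMSO control.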
Compound `CCCc1c(OCCCSc2ccc(CC(=O)O)cc2Cl)ccc2c(C(F)(F)F)noc12` has a fold change (FC) of 35. In the case of `CC(C)CC[C@@H](O)[C@@H](C)[C@H]1CC[C@H]2[C@@H]3CC=C4C[C@@H](O)CC[C@]4(C)[C@H]3CC[C@]12C` [22(R)-HYDROXYCHOLESTEROL], the fold change (FC) is reported as 8.

These compounds were tested against T3, Oxysterols receptor LXR-alpha (Homo sapiens) (UniProt Q13133) (assay: Displacement of [3H2]F3-methyl AA from human recombinant LXRalpha expressed in Escherichia coli BL21 cells at 100 uM). Settings: not given.
T3 sequence (whole entry): T1 sequence (Q13133 whole entry)
`CC(C)CC[C@@H](O)[C@@H](C)[C@H]1CC[C@H]2[C@@H]3CC=C4C[C@@H](O)CC[C@]4(C)[C@H]3CC[C@]12C` [22(R)-HYDROXYCHOLESTEROL] showed an Activity of 70%.

The compounds below were run against T3, Oxysterols receptor LXR-alpha (Homo sapiens) (assay: Activity of human recombinant LXRalpha ligand binding domain-mediated transcriptional activity in human HEK293 cells with Gal4 reporter plasmid at 2.2 uM by luciferase reporter assay). Settings: not given.
Type: cell-based
How it was run: as §1
In the case of `CC(C)=CCC[C@@H](C)[C@H]1C[C@H](O)[C@@]2(C)C3=CC[C@H]4C(C)(C)[C@@H](O)CC[C@]4(C)C3=CC[C@]12C`, the fold change (FC) is reported as 8.

Each compound was assayed against T3, Oxysterols receptor LXR-alpha (Homo sapiens) (assay: Activity of human recombinant LXRalpha ligand binding domain-mediated transcriptional activity in human HEK293 cells with Gal4 reporter plasmid by luciferase reporter assay). Settings: not given.
Type: cell-based
How it was run: as §1
Work on `CCCc1c(OCCCSc2ccc(CC(=O)O)cc2Cl)ccc2c(C(F)(F)F)noc12` yielded a fold change (FC) of 20. In the case of `CC(C)CC[C@@H](O)[C@@H](C)[C@H]1CC[C@H]2[C@@H]3CC=C4C[C@@H](O)CC[C@]4(C)[C@H]3CC[C@]12C` [22(R)-HYDROXYCHOLESTEROL], the fold change (FC) is reported as 4.

Each compound was assayed against T2, Oxysterols receptor LXR-beta (Homo sapiens). Settings: BL21.
`C[C@]1(C(=O)O)CCC[C@]2(C)c3cc(O)ccc3CC[C@@H]12` [PODOCARIC ACID] was tested, and the LC50 was greater than 50 µM. In the case of `CC(C)=CCC[C@@H](C)[C@H]1C[C@H](O)[C@@]2(C)C3=CC[C@H]4C(C)(C)[C@@H](O)CC[C@]4(C)C3=CC[C@]12C`, the LC50 is reported as greater than 15 µM. `C=C[C@@]1(C)CC=C2[C@@H](CC[C@@H]3[C@](C)(C(=O)NCC45CC6CC(CC(C6)C4)C5)CCC[C@@]23C)C1` gave an LC50 greater than 50 µM. In the case of `CCCc1c(OCCCSc2ccc(CC(=O)O)cc2Cl)ccc2c(C(F)(F)F)noc12`, the LC50 is reported as 0.025 µM. `C=C[C@@]1(C)CC=C2[C@@H](CC[C@@H]3[C@](C)(CO)CCC[C@@]23C)C1` gave an LC50 of 0.73 µM. With `C/C(=C\CC[C@@H](C)[C@H]1CC[C@@]2(C)[C@@H]3CC=C4[C@@H](CC[C@@H](O)C4(C)C)[C@]3(C)CC[C@]12C)C(=O)O` [ROSACEA ACID B] the LC50 was 0.39 µM.

What follows are compounds tested against T4, Oxysterols receptor LXR-beta (Homo sapiens, UniProt P55055) (assay: Agonist activity at human recombinant LXRbeta expressed in Escherichia coli BL21 cells assessed as association of recombinant SRC1 to LXRbeta ligand binding domain by HTRF assay). Settings: not given.
T4 sequence (P55055 whole entry): T2 sequence (whole entry)
Compound `C[C@]1(C(=O)O)CCC[C@]2(C)c3cc(O)ccc3CC[C@@H]12` [PODOCARIC ACID] has an EC50 greater than 50 µM. Compound `CC(C)=CCC[C@@H](C)[C@H]1C[C@H](O)[C@@]2(C)C3=CC[C@H]4C(C)(C)[C@@H](O)CC[C@]4(C)C3=CC[C@]12C` has an EC50 greater than 50 µM. Compound `C=C[C@@]1(C)CC=C2[C@@H](CC[C@@H]3[C@](C)(C(=O)NCC45CC6CC(CC(C6)C4)C5)CCC[C@@]23C)C1` has an EC50 greater than 50 µM. In the case of `C=C[C@@]1(C)CC=C2[C@@H](CC[C@@H]3[C@](C)(CO)CCC[C@@]23C)C1`, the EC50 is reported as greater than 50 µM. `CC(C)CC[C@@H](O)[C@@H](C)[C@H]1CC[C@H]2[C@@H]3CC=C4C[C@@H](O)CC[C@]4(C)[C@H]3CC[C@]12C` [22(R)-HYDROXYCHOLESTEROL] was tested, and the EC50 was greater than 15 µM. `C/C(=C\CC[C@@H](C)[C@H]1CC[C@@]2(C)[C@@H]3CC=C4[C@@H](CC[C@@H](O)C4(C)C)[C@]3(C)CC[C@]12C)C(=O)O` [ROSACEA ACID B] showed an EC50 greater than 50 µM.

What follows are compounds tested against T2, Oxysterols receptor LXR-beta (Homo sapiens) (assay: Displacement of [3H2]F3-methyl AA from human recombinant LXRbeta expressed in Escherichia coli BL21 cells at 100 uM). Settings: not given.
`CC(C)CC[C@@H](O)[C@@H](C)[C@H]1CC[C@H]2[C@@H]3CC=C4C[C@@H](O)CC[C@]4(C)[C@H]3CC[C@]12C` [22(R)-HYDROXYCHOLESTEROL] gave an Activity of 60%.
